The values below come from ChEMBL document CHEMBL4359895, “Discovery and biological evaluation of darolutamide derivatives as inhibitors and down-regulators of wild-type AR and the mutants” (Eur J Med Chem, 2019).

Substitutions are numbered along the chain they refer to. In brackets after ≈: the same amount, converted by molar mass. Activity calls are given as the source filed them. No cut-off for these calls is given here.

Data set [1] concerns the target T1, Androgen receptor (Homo sapiens) (UniProt P10275).
T1 sequence (whole entry): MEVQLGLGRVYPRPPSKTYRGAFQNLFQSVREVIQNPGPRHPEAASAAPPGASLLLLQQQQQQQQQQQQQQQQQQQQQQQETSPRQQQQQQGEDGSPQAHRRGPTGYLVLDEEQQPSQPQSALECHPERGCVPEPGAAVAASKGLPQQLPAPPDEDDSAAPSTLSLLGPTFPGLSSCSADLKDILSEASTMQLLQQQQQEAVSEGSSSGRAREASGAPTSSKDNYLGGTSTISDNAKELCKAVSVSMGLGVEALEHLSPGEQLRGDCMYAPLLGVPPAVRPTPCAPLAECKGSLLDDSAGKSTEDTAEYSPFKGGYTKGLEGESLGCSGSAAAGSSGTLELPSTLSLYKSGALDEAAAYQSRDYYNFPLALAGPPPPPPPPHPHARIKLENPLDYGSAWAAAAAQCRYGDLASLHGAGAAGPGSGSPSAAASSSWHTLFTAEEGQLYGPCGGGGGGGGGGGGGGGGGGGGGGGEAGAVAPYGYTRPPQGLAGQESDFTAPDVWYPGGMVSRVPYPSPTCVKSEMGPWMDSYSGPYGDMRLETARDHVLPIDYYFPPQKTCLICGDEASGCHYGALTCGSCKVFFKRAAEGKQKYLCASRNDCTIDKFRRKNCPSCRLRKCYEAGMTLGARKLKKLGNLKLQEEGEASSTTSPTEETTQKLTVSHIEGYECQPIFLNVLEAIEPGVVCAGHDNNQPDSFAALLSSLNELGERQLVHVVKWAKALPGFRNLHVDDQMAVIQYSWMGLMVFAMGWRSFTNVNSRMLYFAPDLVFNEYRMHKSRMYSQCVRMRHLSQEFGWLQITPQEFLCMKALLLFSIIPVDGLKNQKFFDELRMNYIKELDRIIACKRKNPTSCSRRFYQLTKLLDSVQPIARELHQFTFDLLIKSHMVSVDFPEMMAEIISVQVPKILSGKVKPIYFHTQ
Kind of data set: Inhibition of AR in human HEK293 cells assessed as decrease in receptor transactivation at 10 uM incubated for 24 hrs by dual luciferase reporter gene assay. It is filed as cell-based. The method, boiled down:
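HEK 293 cells transiently co-transfected with wt-AR expression vector and an androgen-responsive luciferase reporter construct. Cells given 2 nM testosterone plus 10 µM test compound (final concentrations). Read-out by luciferase, mean ± SD, n = 3.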
(A reporter such as luciferase makes a cellular process visible.)

Data set [2] concerns T2, Androgen receptor (Homo sapiens), P10275 [F877L].
T2 sequence (whole entry): T1 sequence (whole entry) with F877L
Kind of data set: Inhibition of EGFP-tagged AR F876L mutant (unknown origin) transfected in human WPMY1 cells assessed as reduction in R1881-induced nuclear translocation of AR F876L at 20 uM incubated for 24 hrs by Hoechst 33342 staining based fluorescence microscopy. It is filed as cell-based. In short, it runs like this: (§1)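 WPMY-1 cells transfected with EGFP-tagged wt-AR or AR-F876L. Treated with vehicle or 20 µM compound, with or without 0.5 nM R1881, for 24 h. Nuclei labelled with Hoechst 33342 and AR localisation imaged by fluorescence.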

Another data set has as its system CWR22R. Kind of data set: Antiproliferative activity against human 22Rv1 expressing AR assessed as reduction in cell viability incubated for 6 days by CCK-8 assay. It is filed as functional, cell-based. The settings on record: 22Rv1, 144 h. The method, boiled down: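 Cell proliferation assay run on LNCaP/AR, VCaP, 22Rv1, PC-3 and L-02 cells, with PC-3 and L-02 serving as AR-independent toxicity controls. IC50 fitted in GraphPad Prism 5 as the mean of at least two experiments, each in duplicate. Deviations under 35%.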
A general note: Formazan colour is commonly taken as a measure of viable cells.

In data set [3] the target is T1, Androgen receptor (Homo sapiens). Kind of data set: Inhibition of EGFP-tagged AR (unknown origin) transfected in human WPMY1 cells assessed as reduction in R1881-induced nuclear translocation of AR at 20 uM incubated for 24 hrs by Hoechst 33342 staining based fluorescence microscopy. Format: cell-based. In short, it runs like this: as §1
The target is the same in data set [4]. Kind of data set: Inhibition of AR (unknown origin) transfected in human PC3 cells assessed as receptor transactivation at 0.1 to 30 uM incubated for 24 hrs by dual luciferase reporter gene assay. It is filed as cell-based.
For the next data set, the system named is LNCaP. In words: Inhibition of AR protein expression in human LNCAP cells at 20 uM incubated for 24 hrs by Western blot analysis. Format: functional, cell-based. The method, boiled down: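 LNCaP cells treated with 20 µM compound or DMSO for 24 h. AR-full protein detected by western blot with tubulin as loading control, then quantified by ImageJ grayscale analysis.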

Data set [5] can be described thus: Solubility of compound in PBS incubated for 24 hrs by HPLC analysis. It is filed as physicochemical. The method, boiled down: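 Solubility determined in PBS at 25 ℃ by the saturation shake-flask method. Quantified against calibration curves.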
In data set [6] the test system is T2, Androgen receptor (Homo sapiens), P10275 [F877L]. In words: Inhibition of AR F876L mutant (unknown origin) transfected in human PC3 cells assessed as receptor transactivation at 0.1 to 30 uM incubated for 24 hrs by dual luciferase reporter gene assay. It is filed as cell-based.
The subject of a further data set is VCaP. In words: Inhibition of AR protein expression in human VCaP cells at 10 to 30 uM incubated for 24 hrs by Western blot analysis. It is filed as functional, cell-based. The method, boiled down:
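LNCaP, VCaP and 22Rv1 cells grown in medium with 10% (v/v) FBS. Treated with compounds or DMSO for 24 h. AR-full and AR splice-variant protein then assessed by western blot.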
(In general: In western blotting, separated proteins are transferred to a membrane and probed.)

In data set [7] the target is Bromodomain-containing protein 4 (Homo sapiens) (UniProt O60885). Kind of data set: Inhibition of BRD4 (unknown origin) by alpha-screen assay.

Take `C[C@@H](Cn1ccc(-c2ccc(C#N)c(Cl)c2)n1)Nc1ncnc2nc[nH]c12`: the inhibition result (in data set [1]; in data set [2]; in data set [3]; in data set [4]; in the data set on LNCaP; in data set [6]) was “Active” in each case. The inhibition result in the data set with VCaP was “Active”. Also, the IC50 in the data set with CWR22R was 4.24 µM. The molecule also registered a solubility at 24 h in data set [5] of 24.5 µM (≈ 9.27 µg/mL). For the same molecule, the inhibition entry in data set [7] is “inactive”.
In the case of `C[C@@H](Cn1ccc(-c2ccc(C#N)c(Cl)c2)n1)Nc1cccc2ncccc12`, the inhibition result (in data set [1]; in data set [2]; in [3]; in data set [4]; in the data set with LNCaP; in data set [6]) was “Active” throughout. In addition, the inhibition entry in the data set with VCaP was “Active”. The IC50 in the data set with CWR22R was 3.92 µM. In [5], the solubility at 24 h is below 2.52 µM. Moreover, the inhibition entry in data set [7] is “inactive”.

A word on the IC50: it is the concentration that inhibits the measured activity by half. One may read the solubility as how much of the substance goes into solution per volume.
